From ChEMBL document CHEMBL4033786, “Discovery of Novel 1-Cyclopentenyl-3-phenylureas as Selective, Brain Penetrant, and Orally Bioavailable CXCR2 Antagonists” (J Med Chem, 2018)
≈ marks a conversion by molar mass, not a printed value.

Columns and labels:
[1] = Clearance in Wistar rat blood at 0.98 mg/kg, iv measured up to 4 hrs post dose; format: ADME, organism-based
[2] = target: T1, C-X-C chemokine receptor type 3 (Homo sapiens, UniProt P49682); assay: Agonist activity at CXCR3 (unknown origin)
T1 sequence (P49682 whole entry): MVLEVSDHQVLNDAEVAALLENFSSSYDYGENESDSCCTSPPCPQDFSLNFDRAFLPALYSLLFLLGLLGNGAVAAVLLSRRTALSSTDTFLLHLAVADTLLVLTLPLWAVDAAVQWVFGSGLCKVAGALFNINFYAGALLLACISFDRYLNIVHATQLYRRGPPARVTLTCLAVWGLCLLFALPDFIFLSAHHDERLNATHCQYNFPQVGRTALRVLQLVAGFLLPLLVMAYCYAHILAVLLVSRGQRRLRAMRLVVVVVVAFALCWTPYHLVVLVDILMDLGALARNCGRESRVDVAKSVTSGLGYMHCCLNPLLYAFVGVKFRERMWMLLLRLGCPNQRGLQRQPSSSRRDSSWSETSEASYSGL
In short: (§1)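 β-arrestin assays run in both agonist and antagonist modes across a panel of 18 CXC and CC chemokine receptors.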

[3] = target: T2, C-C chemokine receptor type 8 (Homo sapiens, UniProt P51685); assay: Antagonist activity at CCR8 (unknown origin); in short: as §1
T2 sequence (P51685 whole entry): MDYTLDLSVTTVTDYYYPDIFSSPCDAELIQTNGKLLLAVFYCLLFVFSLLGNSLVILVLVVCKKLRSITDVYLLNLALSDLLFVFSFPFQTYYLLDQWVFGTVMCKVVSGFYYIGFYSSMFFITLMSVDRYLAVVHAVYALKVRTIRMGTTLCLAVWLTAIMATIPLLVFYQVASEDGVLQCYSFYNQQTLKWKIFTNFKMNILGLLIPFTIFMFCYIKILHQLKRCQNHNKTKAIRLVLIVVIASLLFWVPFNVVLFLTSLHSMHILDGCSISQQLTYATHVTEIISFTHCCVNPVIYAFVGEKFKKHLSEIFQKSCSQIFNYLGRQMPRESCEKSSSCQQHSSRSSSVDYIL

[4] = target: T3, C-C chemokine receptor type 5 (Homo sapiens, UniProt P51681); assay: Antagonist activity at CCR5 (unknown origin); in short: as §1
T3 sequence (P51681 whole entry): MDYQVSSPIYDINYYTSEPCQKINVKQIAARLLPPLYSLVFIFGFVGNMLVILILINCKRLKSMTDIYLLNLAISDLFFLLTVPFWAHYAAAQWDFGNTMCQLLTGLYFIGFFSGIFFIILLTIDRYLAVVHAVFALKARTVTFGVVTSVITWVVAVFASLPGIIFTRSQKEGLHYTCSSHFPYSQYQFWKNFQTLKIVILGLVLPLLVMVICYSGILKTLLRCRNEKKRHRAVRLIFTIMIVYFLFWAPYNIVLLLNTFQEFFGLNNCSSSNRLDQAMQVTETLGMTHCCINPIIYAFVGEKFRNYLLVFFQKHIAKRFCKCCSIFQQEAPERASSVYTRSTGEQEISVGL

[5] = Volume of distribution at steady state in Wistar rat at 0.98 mg/kg, iv measured up to 4 hrs post dose; format: ADME, organism-based; settings: in vivo, read-out: Vdss
[6] = target: T4, Chemerin-like receptor 1 (Homo sapiens, UniProt Q99788); assay: Antagonist activity at CMKLR1 (unknown origin); in short: as §1
T4 sequence (Q99788 whole entry): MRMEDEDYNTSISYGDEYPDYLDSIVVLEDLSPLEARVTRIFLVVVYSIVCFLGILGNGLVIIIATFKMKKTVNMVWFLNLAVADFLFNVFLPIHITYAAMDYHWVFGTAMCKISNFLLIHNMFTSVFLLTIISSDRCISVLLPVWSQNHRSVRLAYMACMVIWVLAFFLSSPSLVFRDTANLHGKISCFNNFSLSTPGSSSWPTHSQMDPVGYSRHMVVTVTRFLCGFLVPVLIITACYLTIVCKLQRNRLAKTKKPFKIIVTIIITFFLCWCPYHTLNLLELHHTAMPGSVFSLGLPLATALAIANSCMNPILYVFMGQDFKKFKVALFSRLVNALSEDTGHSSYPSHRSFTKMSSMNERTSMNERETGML

[7] = target: C-X-C chemokine receptor type 5 (Homo sapiens, UniProt P32302); assay: Antagonist activity at CXCR5 (unknown origin); in short: as §1
Sequence of C-X-C chemokine receptor type 5 (P32302 whole entry): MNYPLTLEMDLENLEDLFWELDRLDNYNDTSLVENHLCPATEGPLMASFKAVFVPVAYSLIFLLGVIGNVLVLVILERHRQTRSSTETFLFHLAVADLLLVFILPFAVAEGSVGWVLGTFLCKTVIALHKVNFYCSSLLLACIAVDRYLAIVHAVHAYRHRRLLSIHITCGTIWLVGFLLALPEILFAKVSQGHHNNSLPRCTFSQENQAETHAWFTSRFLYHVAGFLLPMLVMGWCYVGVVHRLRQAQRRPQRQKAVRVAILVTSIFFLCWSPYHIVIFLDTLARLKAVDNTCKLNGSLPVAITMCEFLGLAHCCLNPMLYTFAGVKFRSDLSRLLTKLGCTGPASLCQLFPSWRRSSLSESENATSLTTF

[8] = Oral bioavailability in Wistar rat at 2.41 mg/kg measured up to 4 hrs after dose; format: ADME, organism-based; settings: in vivo
[9] = Unbound brain-to-blood concentration ratio in Han-Wistar SOA rat model at 2 mg/kg administered via oral gavage by UPLC/MS/MS analysis; format: ADME, organism-based; settings: read-out: K(p,uu,brain)
In short: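 Male Han-Wistar rats given a single 2 mg/kg oral gavage as a suspension in DMSO:1% methylcellulose (1:99). Blood was taken by cardiac puncture under isoflurane at 0.25–7 h, diluted 1:3 with water, and brains were homogenized in 3-fold PBS. Samples were extracted by acetonitrile protein precipitation and quantified by UPLC/MS/MS. Kp = brain DNAUC0-7h/blood DNAUC0-7h; Kp,uu = Kp×Fu,br/Fu,bl.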

[10] = Solubility of compound in fasted state simulated intestinal fluid measured after 4 hrs; format: physicochemical
In short: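 Solubility in FaSSIF, read after 4 h incubation.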

[11] = system: Mus musculus; assay: Antiinflammatory activity in C57Bl/6 mouse air pouch model assessed as inhibition of carrageenan-induced neutrophil infiltration administered po bid starting from day 3 post air reinflation at 4 hrs post carrageenan induction measured on day 6 post last dose; format: functional, organism-based
In short: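 Male C57Bl/6 mice aged 6–8 weeks received 5 mL air dorsally under pentobarbital on day 0, with 2.5 mL re-inflations on days 3 and 6. Oral dosing of vehicle or 1, 3 or 10 mg/kg BID ran from day 3; on day 6 dosing preceded re-inflation and 1 mL 2% carrageenan. At 4 h the pouch was lavaged with 4 mL PBS, and neutrophils were counted on Giemsa-stained cytospins as % of vehicle. One-way ANOVA with Bonferroni.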

[12] = target: T5, C-X-C chemokine receptor type 2 (Homo sapiens, UniProt P25025); assay: Agonist activity at TEV protease cleavage site linked GAL4-VP16-fused recombinant human CXCR2 expressed in cells assessed as induction of beta-arrestin recruitment by CCF4-AM-fluorescence based FRET assay; format: cell-based
T5 sequence (P25025 whole entry): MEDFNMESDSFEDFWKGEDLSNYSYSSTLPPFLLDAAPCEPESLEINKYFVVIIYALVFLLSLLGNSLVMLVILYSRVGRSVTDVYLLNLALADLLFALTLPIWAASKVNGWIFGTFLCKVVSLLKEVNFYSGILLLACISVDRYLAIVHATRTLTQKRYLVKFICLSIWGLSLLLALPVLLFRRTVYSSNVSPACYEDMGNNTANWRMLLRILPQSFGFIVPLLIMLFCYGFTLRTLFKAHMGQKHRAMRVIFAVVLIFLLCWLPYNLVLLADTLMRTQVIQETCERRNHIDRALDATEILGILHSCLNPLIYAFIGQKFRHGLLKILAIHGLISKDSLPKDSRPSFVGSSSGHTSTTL
In short: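 Part of an 18-receptor chemokine panel run in agonist and antagonist modes. Stable line carrying human CXCR2 linked to a TEV site and Gal4-VP16 was starved 24 h at 37 °C, 5% CO2, and incubated overnight with compound dispensed in DMSO. CCF4-AM substrate was loaded for 2 h at room temperature in the dark. Read-out was the background-subtracted 460/530 nm ratio, with sigmoidal curve fit.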

[13] = target: T3, C-C chemokine receptor type 5; assay: Agonist activity at CCR5 (unknown origin); in short: as §1
[14] = Intrinsic clearance in dog hepatocytes; format: ADME, cell-based, Canis lupus familiaris, Hepatocyte
[15] = target: C-C chemokine receptor type 2 (Homo sapiens, UniProt P41597); assay: Antagonist activity at CCR2 (unknown origin); in short: as §1
Sequence of C-C chemokine receptor type 2 (P41597 whole entry): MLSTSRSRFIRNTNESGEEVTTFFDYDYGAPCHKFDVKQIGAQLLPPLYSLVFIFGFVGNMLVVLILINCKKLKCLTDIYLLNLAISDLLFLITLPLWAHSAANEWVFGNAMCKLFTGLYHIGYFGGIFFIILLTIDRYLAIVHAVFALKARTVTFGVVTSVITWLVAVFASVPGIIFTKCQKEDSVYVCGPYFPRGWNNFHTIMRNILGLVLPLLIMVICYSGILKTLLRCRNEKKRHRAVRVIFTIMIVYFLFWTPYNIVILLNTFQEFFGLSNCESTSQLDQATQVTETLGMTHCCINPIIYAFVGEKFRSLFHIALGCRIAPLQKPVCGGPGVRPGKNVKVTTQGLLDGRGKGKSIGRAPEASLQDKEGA

[16] = target: T1, C-X-C chemokine receptor type 3; assay: Antagonist activity at CXCR3 (unknown origin); in short: as §1
[17] = target: T4, Chemerin-like receptor 1; assay: Agonist activity at CMKLR1 (unknown origin); in short: as §1
[18] = system: Rattus norvegicus; assay: Antiinflammatory activity in Wistar rat air pouch model assessed as inhibition of carrageenan-induced neutrophil infiltration administered po bid starting from day 3 post air reinflation at 4 hrs post carrageenan induction measured on day 6 post last dose; format: functional, organism-based
In short: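 Male Wistar rats aged 8–10 weeks received 20 mL air, then 10 mL re-inflations on days 3 and 6. Oral dosing of vehicle or 1, 3 or 10 mg/kg BID ran from day 3, given on day 6 just before re-inflation and 1 mL 2% carrageenan. Pouch lavage (4 mL PBS) was taken at 4 h, and neutrophils were counted on Giemsa-stained cytospins as % of vehicle.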

[19] = Fraction unbound in Han-Wistar SOA rat model blood at 2 mg/kg administered via oral gavage by UPLC/MS/MS analysis; format: ADME, organism-based
[20] = Intrinsic clearance in human hepatocytes; format: ADME, cell-based, Hepatocyte
[21] = target: C-X-C chemokine receptor type 6 (Homo sapiens, UniProt O00574); assay: Agonist activity at CXCR6 (unknown origin); in short: as §1
Sequence of C-X-C chemokine receptor type 6 (O00574 whole entry): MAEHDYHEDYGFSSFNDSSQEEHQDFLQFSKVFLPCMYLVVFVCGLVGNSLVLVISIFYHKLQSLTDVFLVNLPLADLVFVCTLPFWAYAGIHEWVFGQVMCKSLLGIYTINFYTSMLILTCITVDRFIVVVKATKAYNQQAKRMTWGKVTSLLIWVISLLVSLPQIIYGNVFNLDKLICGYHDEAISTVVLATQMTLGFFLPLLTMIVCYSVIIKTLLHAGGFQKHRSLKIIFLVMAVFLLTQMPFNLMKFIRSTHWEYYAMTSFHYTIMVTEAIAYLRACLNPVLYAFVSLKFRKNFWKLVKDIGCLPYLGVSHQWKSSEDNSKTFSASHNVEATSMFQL

[22] = system: Rattus norvegicus; assay: Dose normalized AUC (0 to infinity) in Wistar rat at 2.41 mg/kg, po measured up to 4 hrs post dose; format: ADME, organism-based; settings: in vivo
[23] = system: Canis familiaris; assay: Dose normalized AUC (0 to infinity) in dog at 0.85 mg/kg, iv measured up to 4 hrs post dose; format: ADME, organism-based, Canis lupus familiaris; settings: in vivo
[24] = target: C-C chemokine receptor type 7 (Homo sapiens, UniProt P32248); assay: Agonist activity at CCR7 (unknown origin); in short: as §1
Sequence of C-C chemokine receptor type 7 (P32248 whole entry): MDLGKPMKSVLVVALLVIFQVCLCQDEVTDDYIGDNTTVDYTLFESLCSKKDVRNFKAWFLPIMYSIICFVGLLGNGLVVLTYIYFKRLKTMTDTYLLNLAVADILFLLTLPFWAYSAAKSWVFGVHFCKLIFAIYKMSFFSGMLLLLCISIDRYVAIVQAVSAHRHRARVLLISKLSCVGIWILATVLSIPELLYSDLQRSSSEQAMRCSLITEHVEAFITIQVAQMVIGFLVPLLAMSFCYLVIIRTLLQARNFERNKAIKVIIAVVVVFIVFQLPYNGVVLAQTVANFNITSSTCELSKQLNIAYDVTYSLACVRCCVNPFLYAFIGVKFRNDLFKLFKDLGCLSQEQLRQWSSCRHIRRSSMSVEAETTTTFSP

[25] = Oral bioavailability in dog at 1.29 mg/kg measured up to 4 hrs after dose; format: ADME, organism-based, Canis lupus familiaris; settings: in vivo
[26] = Elimination half life in Wistar rat at 0.98 mg/kg, iv measured up to 4 hrs post dose; format: ADME, organism-based; settings: in vivo, read-out: beta t1/2 (converted)
[27] = Efflux ratio of passive permeability in MDCK2-MDR1 cells transduced with BacMam2-BCRP at 3 uM after 90 mins by Transwell assay; format: ADME, cell-based, Canis lupus familiaris, MDCK-MDR1; settings: dog
In short: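 MDCKII-MDR1 cells transduced with BacMam2-BCRP in Transwells. Compound at 3 μM was measured in duplicate, A→B and B→A, after 90 min, with and without 5 μM GF120918. ER = B→A/A→B permeability without inhibitor. System qualified with amprenavir and dantrolene ERs.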

[28] = Intrinsic clearance in rat hepatocytes; format: ADME, cell-based, Hepatocyte
[29] = system: Canis familiaris; assay: Dose normalized AUC (0 to infinity) in dog at 1.29 mg/kg, po measured up to 4 hrs post dose; format: ADME, organism-based, Canis lupus familiaris; settings: in vivo
[30] = target: T2, C-C chemokine receptor type 8; assay: Agonist activity at CCR8 (unknown origin); in short: as §1
[31] = Cmax in Wistar rat at 2.41 mg/kg, po measured up to 4 hrs post dose; format: ADME, organism-based; parameters: dose 2.41 mg/kg, route oral; settings: in vivo

## CC1=CCC[C@H]1NC(=O)Nc1ccc(Cl)c(S(=O)(=O)[C@@]2(C)CCOC2)c1O
[1]
  clearance: 9.1 mL/min/kg
[2]
  EC50: > 10 µM
[3]
  IC50: > 10 µM
[4]
  IC50: > 10 µM
[5]
  Vd: 2.1 L/kg
[6]
  IC50: > 10 µM
[7]
  IC50: > 10 µM
[8]
  bioavailability: 47%
[9]
  Kp uu: 0.63
[10]
  solubility at 4 h: 21 µg/mL (≈ 50.6 µM)
[11]
  inhibition: Dose-dependent effect
[12]
  EC50: > 10 µM
[13]
  EC50: > 10 µM
[14]
  CLH: 1.8 mL/min/g
[15]
  IC50: > 10 µM
[16]
  IC50: > 10 µM
[17]
  EC50: > 10 µM
[18]
  inhibition: Dose-dependent effect
[19]
  fraction unbound: 0.027
[20]
  CLH: 0.79 mL/min/g
[21]
  EC50: > 10 µM
[22]
  AUC/dose: 860 ng·h/mL/mg/kg
[23]
  AUC/dose: 2996 ng·h/mL/mg/kg
[24]
  EC50: > 10 µM
[25]
  bioavailability: 76%
[26]
  half-life: 4.3 h
[27]
  efflux ratio at 1.5 h, 3 µM: 2
[28]
  CLH: 7.7 mL/min/g
[29]
  AUC/dose: 2298 ng·h/mL/mg/kg
[30]
  EC50: > 10 µM
[31]
  Cmax: 452 ng/mL
